Screens as filed in PubChem BioAssay.
Most compounds without a hit are left out; they make up all but 2.3% or so of the library.
TRPC6 inh – blocks the mouse TRPC6 cation channel | HEK293-TRPC6, membrane potential dye, ACh-evoked depolarization; hits give low values | B-score at 10 µM | actives 1.1% (n = 310,000);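 active = B-score under library mean minus 3 SD, initial fluorescence not abnormally high, positive integrated signal ratio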;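 note: B-score derived from integrated fluorescence ratio over the kinetic read; more negative B-score means stronger inhibition of depolarization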
TRPC4 potent – TRPC4 (mouse) allosteric potentiation | Q9QUQ5 | B-score at 10 µM | HEK293 TRPC4beta/mu-opioid, DAMGO EC20, Fluo-4 Ca2+ flux; hits give high values | actives 0.42% (n = 310,000);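 active = B-score of calcium response area above 5 SD of library B-scores, with initial fluorescence ratio within 5 SD of library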;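 note: B-score of integrated fluorescence ratio over time as area under calcium response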
Target sequence (Q9QUQ5 whole entry, looked up): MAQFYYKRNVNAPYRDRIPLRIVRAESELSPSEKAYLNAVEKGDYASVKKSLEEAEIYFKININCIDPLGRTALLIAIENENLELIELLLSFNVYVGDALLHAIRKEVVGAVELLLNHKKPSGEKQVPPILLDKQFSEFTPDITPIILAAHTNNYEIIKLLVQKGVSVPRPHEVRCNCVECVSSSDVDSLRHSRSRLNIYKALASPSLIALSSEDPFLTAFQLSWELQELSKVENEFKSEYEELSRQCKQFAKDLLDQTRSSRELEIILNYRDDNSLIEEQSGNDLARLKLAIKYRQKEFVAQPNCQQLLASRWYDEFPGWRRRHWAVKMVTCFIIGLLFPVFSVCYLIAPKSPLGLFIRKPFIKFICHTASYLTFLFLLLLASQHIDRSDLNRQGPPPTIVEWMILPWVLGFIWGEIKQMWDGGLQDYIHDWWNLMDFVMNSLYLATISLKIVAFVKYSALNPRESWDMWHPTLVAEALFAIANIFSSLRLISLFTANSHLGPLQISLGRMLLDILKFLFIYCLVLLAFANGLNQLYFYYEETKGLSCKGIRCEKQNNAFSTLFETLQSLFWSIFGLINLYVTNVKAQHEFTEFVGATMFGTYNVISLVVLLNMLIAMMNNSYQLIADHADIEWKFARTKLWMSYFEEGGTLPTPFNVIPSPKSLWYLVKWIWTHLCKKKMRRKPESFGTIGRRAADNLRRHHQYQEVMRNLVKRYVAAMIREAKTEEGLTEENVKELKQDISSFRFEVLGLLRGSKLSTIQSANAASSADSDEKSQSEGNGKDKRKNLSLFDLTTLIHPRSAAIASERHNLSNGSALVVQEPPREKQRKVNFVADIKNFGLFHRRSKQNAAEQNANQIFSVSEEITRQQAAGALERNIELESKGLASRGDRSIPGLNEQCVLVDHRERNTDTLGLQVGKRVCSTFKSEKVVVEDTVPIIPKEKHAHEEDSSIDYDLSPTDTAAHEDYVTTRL
TRPC4 inh – TRPC4 (mouse) channel inhibition; HEK293 TRPC4beta/mu-opioid, DAMGO-evoked Fluo4 calcium flux; hits give low values; B-score at 10 µM; actives 0.39% (n = 300,000); AID 2247;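 active = B-score over 3 SD under the library average, no early fluorescence shift, positive overall ratio signal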
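material = TRPC4beta/mu-opioid receptor HEK293 cell line | probe or stimulus = sequential submaximal and maximal DAMGO stimulation | compound dosing = one concentration per compound | measured by = Fluo4 Ca2+ flux fluorescence | evaluation = integrated fluorescence ratio relative to baseline, converted to per-well B score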
TRPC6 activator – mouse TRPC6 channel activation. B-score at 10 µM. Q61143. actives 0.13% (n = 310,000). HEK293-TRPC6 membrane potential dye fluorescence; hits give high values;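 active = B-score of the integrated fluorescence ratio above library mean plus 3 SD, and starting fluorescence ratio within library mean plus 5 SD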;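 note: higher score means more depolarization so channel activation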
TRPC4 agonist – activators of mouse TRPC4 channel | HEK293 TRPC4beta/mu-opioid, Fluo4 calcium fluorescence; hits give high values | B-score at 10 µM | AID 2237 | actives 0.49% (n = 310,000) | Q9QUQ5;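 active = B-score above 5 SD of library B-scores, and initial fluorescence ratio not above library mean plus 5 SD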;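 note: positive B-score marks a calcium rise read as TRPC4 activation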
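Assay system: HEK293 cells stably co-expressing mouse TRPC4beta and mu-opioid receptor / Timing: Fluo4 dye loading 45 min at room temperature, 110 s recording / Signal: Fluo4 calcium-sensitive dye fluorescence, kinetic, 1 Hz baseline / Read-out: integrated baseline-normalised fluorescence ratio, converted to per-well B score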
TRPC4 sel inh 2 – second selectivity test of TRPC6 inhibitors: effect on mouse TRPC4; shares compounds with TRPC6 inh; HEK293 TRPC4/MOR, membrane potential dye fluorescence; channel activated by saturating DAMGO dose; inhibition, % at 10 µM; actives 42% (n = 920);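 active = compounds whose fluorescence signal differed from control wells by over 3 SD, either direction, in both duplicate plates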
TRPC4 spec – mouse TRPC4 off-target activity of TRPC6 inhibitors; actives 61% (n = 920); AID 2777; shares compounds with TRPC6 inh; activity change, negative = inhibition, % at 10 µM; HEK293 TRPC4/mu-opioid, membrane potential fluorescence;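 active = rise or fall in signal beyond 3 SD of buffer-only wells in both replicate plates, either sign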;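 note: integrated kinetic ratio of fluorescence range over baseline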
HEK293 MPD ctr 2-1 – second counter-screen for TRPC6 inhibitors: parental HEK293 cells; shares compounds with TRPC6 inh; parental HEK293 membrane potential dye fluorescence; maximal acetylcholine challenge after compound addition; signal change vs control, % at 10 µM; actives 31% (n = 920);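 active = membrane potential signal moving either way by over 3 SD of the maximum-effect control, in both duplicate plates, meaning non-specific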
HEK293 MPD ctr-1 – checks TRPC6 inhibitor effects in parental HEK293 cells | shares compounds with TRPC6 inh | parental HEK293 membrane potential dye fluorescence | membrane potential signal change, % at 10 µM | actives 60% (n = 920);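 active = membrane potential signal shifting up or down by more than 3 SD of buffer-only wells, on both duplicate plates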
HEK293 MPD ctr-2 – counter-screen for TRPC6 modulators: effect in parental HEK293 cells; shares compounds with TRPC6 inh; membrane potential dye fluorescence; membrane potential signal change, % at 10 µM; actives 51% (n = 2,400);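 active = membrane potential signal moves up or down beyond 5 SD from buffer-only wells, on both duplicate plates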
HEK293 MPD ctr 2-2 – second counter-screen for TRPC6 modulators: effect in parental HEK293 cells; membrane potential dye fluorescence; after compound, maximal acetylcholine stimulation; AID 488926; shares compounds with TRPC6 inh; actives 14% (n = 2,400); inhibition, % at 10 µM;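 active = membrane potential signal drops by more than 5 SD from the mean control signal, in both duplicate plates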;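 note: plate controls were acetylcholine ECmax control wells for no effect and buffer only wells for full effect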
TRPC4 ctr mod – mouse TRPC4 off-target activity of TRPC6 modulators; shares compounds with TRPC6 inh; HEK293 TRPC4/mu-opioid, membrane potential fluorescence; percent change from control (negative = decrease, positive = increase), % at 10 µM; actives 69% (n = 2,400);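 active = membrane potential signal moved up or down beyond 5 SD of buffer control wells, in both duplicate plates, actives on both sides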;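 note: plate controls were assay buffer wells for no effect and DAMGO maximal-effect wells for full effect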
TRPC4/MOR inh 2 – second check of whether TRPC6 modulators also affect mouse TRPC4; shares compounds with TRPC6 inh; AID 488928; inhibition, % at 10 µM; actives 55% (n = 2,400); HEK293 TRPC4/mu-opioid, membrane potential dye fluorescence; stimulated with maximal-effect DAMGO;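 active = drop in membrane potential signal beyond 5 SD of the control wells in both duplicate plates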;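 note: TRPC4 counter screen for TRPC6 hits run under conditions tuned for TRPC6 not TRPC4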
TRPC6 inh conf – confirmation of mouse TRPC6 inhibitors; actives 43% (n = 3,300); inhibition, % at 10 µM; shares compounds with TRPC6 inh; AID 488960; HEK293-TRPC6, membrane potential dye, ACh-evoked depolarization;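 active = fluorescence ratio falls more than 5 SD below the full-stimulation control mean, in both duplicate runs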;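 note: integrated fluorescence ratio of peak minus minimum over baseline after agonist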
TRPC6 act conf – mouse TRPC6 activator confirmation; shares compounds with TRPC6 inh; HEK293-TRPC6 membrane potential dye fluorescence, FDSS; activation, % at 10 µM; actives 11% (n = 2,800); AID 488961;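 active = ratio signal rise beyond 5 SD above unstimulated control wells' mean, seen in both duplicate runs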;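 note: plate controls were buffer EC0 wells for no effect and acetylcholine ECmax response for full effect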
An asterisk follows results filed as active; i = inactive; / = no result given; + = active, no number.

SMILES | TRPC6 inh | TRPC4 potent | TRPC4 inh | TRPC6 activator | TRPC4 agonist | HEK293 MPD ctr-2 | HEK293 MPD ctr 2-2 | TRPC4 ctr mod | TRPC4/MOR inh 2 | TRPC6 inh conf | TRPC6 act conf | others
CCN(CC)CCCNC(=O)c1cc2nc3c(c(C(F)(F)F)n2n1)CCc1ccccc1-3 | -6.7* | i | i | i | i | / | / | / | / | i | i | TRPC4 sel inh 2=65%*;TRPC4 spec=i;HEK293 MPD ctr 2-1=i;HEK293 MPD ctr-1=0.8%*
NCCCCCc1nnc(SCc2cccc(Cl)c2)o1 | -6.8* | i | i | i | i | / | / | / | / | i | i | TRPC4 sel inh 2=i;TRPC4 spec=-0.3%*;HEK293 MPD ctr 2-1=i;HEK293 MPD ctr-1=0.8%*
COc1cc2c(cc1OC)C(C)N(CCN1C(=O)c3ccccc3C1=O)CC2 (centres undefined) | i | i | i | i | i | / | / | / | / | / | /
CN(C)CCCOC(=O)c1sc2ccccc2c1Cl | i | i | i | i | i | / | / | / | / | / | /
CN(C)CCCN1c2ccccc2Sc2ccccc21 | -6.4* | i | i | i | i | i | i | i | 58%* | 44%* | i
COc1cc(/C=C(\C#N)c2nc3ccccc3o2)ccc1O | i | i | i | 63* | 78* | + | i | 290%* | i | i | 362%*
COc1ccc(-n2c(NCCN(C)C)nc3sc4c(c3c2=O)CCCCC4)cc1 | -7.5* | i | i | i | i | / | / | / | / | i | i | TRPC4 sel inh 2=i;TRPC4 spec=i;HEK293 MPD ctr 2-1=i;HEK293 MPD ctr-1=i
COc1ccc(C)c2sc(N(CCCN(C)C)C(=O)c3ccc4c(c3)OCCO4)nc12 | -6.9* | i | i | i | i | / | / | / | / | 52%* | i | TRPC4 sel inh 2=47%*;TRPC4 spec=i;HEK293 MPD ctr 2-1=i;HEK293 MPD ctr-1=i
CCOC(=O)CN(C)C(=O)C1CCCN1C(=O)OC(C)(C)C (centres undefined) | i | i | i | i | i | / | / | / | / | / | /
CS(=O)(=O)N1c2ccccc2[C@]2([C@@]34C[C@H]5C(=O)N[C@@H](Cc6ccccc6)C(=O)N5[C@@H]3N(S(C)(=O)=O)c3ccccc34)C[C@H]3C(=O)N[C@@H](Cc4ccccc4)C(=O)N3[C@H]12 | i | i | i | i | i | / | / | / | / | / | /
CC1CCCN(CCCNC(=O)c2coc3nc4ccccc4nc23)C1 (centres undefined) | i | i | i | i | i | / | / | / | / | / | /
c1ccc(-c2nc(-c3ccccn3)nc(-c3ccccn3)n2)nc1 | -6.7* | i | i | i | i | / | / | / | / | i | i | TRPC4 sel inh 2=i;TRPC4 spec=-19%*;HEK293 MPD ctr 2-1=4.0%*;HEK293 MPD ctr-1=-266%*
COc1cc2c(cc1OC)C(NC(=O)c1ccc(C)cc1)CC2=O (centres undefined) | i | i | i | i | i | / | / | / | / | / | /
CN1CCC(OC(c2ccccc2)c2ccccc2)CC1 | -6.6* | i | i | i | i | / | / | / | / | 66%* | / | TRPC4 sel inh 2=i;TRPC4 spec=8.7%*;HEK293 MPD ctr 2-1=-5.0%*;HEK293 MPD ctr-1=11%*
COc1cc(OC)c(NC(=O)CCc2nc(-c3cccs3)no2)cc1Cl | i | i | i | i | i | / | / | / | / | / | /
CCOC(=O)c1cnc2ccc(C(=O)OC)cc2c1Nc1ccc(C(=O)O)cc1 | -5.2* | i | i | i | i | -248%* | i | -37%* | 43%* | i | i
CC(C)CC(=O)Nc1ccc(C(=O)CN2C(=O)NC3(CCOc4ccccc43)C2=O)cc1 (centres undefined) | i | i | i | i | i | / | / | / | / | / | /
Cc1ccc(-c2cn(-c3ccc(OC(F)F)cc3)c3[n+]2CCCCC3)cc1 | i | i | i | i | i | / | / | / | / | / | /
Nc1ccc(N2CCCCC2)c(Cl)c1 | i | i | i | i | i | / | / | / | / | / | /
CCCCCOC(=O)c1ccc(NC(=O)c2ccco2)cc1 | -13* | i | i | i | i | / | / | / | / | i | i | TRPC4 sel inh 2=i;TRPC4 spec=i;HEK293 MPD ctr 2-1=i;HEK293 MPD ctr-1=i
O=C(N1CCCC1)C12CC3CCC(CC(C3)C1)C2 | i | i | i | i | i | / | / | / | / | / | /
CCCCOC(=O)c1ccc(NC(=O)c2ccoc2C)cc1 | i | i | i | i | i | / | / | / | / | / | /
CCN(CC(=O)NCc1ccc(Cl)cc1)S(=O)(=O)c1ccc(NC(C)=O)cc1 | i | i | i | i | i | / | / | / | / | / | /
CC(C)CCN1C(=O)CCC1(C)C(=O)NC1CCCCCC1 (centres undefined) | -5.8* | i | i | i | i | 128%* | i | 26%* | i | i | /
COc1ccc(Br)c(C(=O)NCC2CCCCC2)c1 | -5.2* | i | i | i | i | i | i | 44%* | 54%* | i | /
O=C(COC(=O)c1ccccc1C(=O)N1CCN(c2ccccc2)CC1)Nc1ccccc1 | i | i | i | i | i | / | / | / | / | / | /
NS(=O)(=O)c1ccc(NC(=O)CN2CCCN(S(=O)(=O)c3ccc(F)cc3)CC2)cc1 | i | i | i | i | i | / | / | / | / | / | /
COc1cc2c(cc1OC)-c1cc(NCc3ccccn3)nc(=O)n1CC2 | -5.4* | i | i | i | i | -196%* | i | -34%* | i | i | i
